Measurements: ChEMBL document CHEMBL1926597, “Isoflavonoids and coumarins from Glycyrrhiza uralensis: antibacterial activity against oral pathogens and conversion of isoflavans into isoflavan-quinones during purification” (J Nat Prod, 2011)
The source made the active and inactive calls. No cut-off for these calls is given here.

What was measured:
Streptococcus mutans [1] = assay: Antibacterial activity against Streptococcus mutans ATCC 25175 assessed as growth inhibition at 1.25 to 10 ug/ml after 24 hrs by microplate dilution assay; format: functional, organism-based
Prevotella intermedia [2] = assay: Antibacterial activity against Prevotella intermedia ATCC 25611 assessed as growth inhibition at 1.25 to 10 ug/ml after 24 hrs by microplate dilution assay; format: functional, organism-based
In short: (§1)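 Todd Hewitt broth with hemin (10 μg/mL) and vitamin K (1 μg/mL). 24-h cultures were diluted to OD660 0.2 and mixed 1:1 with serial dilutions in broth (compounds 10 to 1.25 μg/mL; penicillin G 2.5 to 0.00625 μg/mL). Plates were incubated 24 h at 37 °C anaerobically (N2–H2–CO2 75:10:15), then OD660 was read against no-compound control wells. Triplicates were given as mean ± SD; Student's t test was applied when inhibition was ≥20%.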

Streptococcus sobrinus [3] = assay: Antibacterial activity against Streptococcus sobrinus ATCC 33478 assessed as growth inhibition at 1.25 to 10 ug/ml after 24 hrs by microplate dilution assay; format: functional, organism-based
Porphyromonas gingivalis [4] = assay: Antibacterial activity against Porphyromonas gingivalis ATCC 33277 assessed as growth inhibition at 0.00625 to 2.5 ug/ml ug/ml after 24 hrs by microplate dilution assay; format: functional; in short: as §1
Fusobacterium nucleatum [5] = assay: Antibacterial activity against Fusobacterium nucleatum ATCC 25586 assessed as growth inhibition at 0.00625 to 2.5 ug/ml ug/ml after 24 hrs by microplate dilution assay; format: functional, organism-based; in short: as §1
Prevotella intermedia [6] = assay: Antibacterial activity against Prevotella intermedia ATCC 25611 assessed as growth inhibition at 0.00625 to 2.5 ug/ml ug/ml after 24 hrs by microplate dilution assay; format: functional, organism-based; in short: as §1
Streptococcus sobrinus [7] = assay: Antibacterial activity against Streptococcus sobrinus ATCC 33478 assessed as growth inhibition at 0.00625 to 2.5 ug/ml after 24 hrs by microplate dilution assay; format: functional, organism-based
Streptococcus mutans [8] = assay: Antibacterial activity against Streptococcus mutans ATCC 25175 assessed as growth inhibition at 0.00625 to 2.5 ug/ml after 24 hrs by microplate dilution assay; format: functional, organism-based
Streptococcus mutans [9] = assay: Antibacterial activity against Streptococcus mutans ATCC 25175 assessed as growth inhibition at 10 ug/ml after 24 hrs by microplate dilution assay; format: functional, organism-based
Porphyromonas gingivalis [10] = assay: Antibacterial activity against Porphyromonas gingivalis ATCC 33277 assessed as growth inhibition at 1.25 to 10 ug/ml after 24 hrs by microplate dilution assay; format: functional; in short: as §1
Fusobacterium nucleatum [11] = assay: Antibacterial activity against Fusobacterium nucleatum ATCC 25586 assessed as growth inhibition at 1.25 to 10 ug/ml after 24 hrs by microplate dilution assay; format: functional, organism-based; in short: as §1
Streptococcus sobrinus [12] = assay: Antibacterial activity against Streptococcus sobrinus ATCC 33478 assessed as growth inhibition at 10 ug/ml after 24 hrs by microplate dilution assay; format: functional, organism-based

Structure (SMILES)	growth inhibition (GI) (Streptococcus mutans [1])	growth inhibition (GI) (Prevotella intermedia [2])	growth inhibition (GI) (Streptococcus sobrinus [3])	other results
COc1cc2c(c(OC)c1CC=C(C)C)C[C@H](c1ccc(O)cc1O)CO2	inactive	Active	inactive	–
COc1cc2oc(=O)c(-c3ccc(O)cc3O)cc2c(OC)c1CC=C(C)C	inactive	Active	inactive	–
COc1c(CC=C(C)C)c(O)cc2oc(=O)c(-c3ccc(O)cc3O)cc12	inactive	Active	inactive	–
CC1(C)S[C@@H]2[C@H](NC(=O)Cc3ccccc3)C(=O)N2[C@H]1C(=O)O	–	–	–	growth inhibition (GI) (Porphyromonas gingivalis [4]): Active; growth inhibition (GI) (Fusobacterium nucleatum [5]): Active; growth inhibition (GI) (Prevotella intermedia [6]): Active; growth inhibition (GI) (Streptococcus sobrinus [7]): Active; growth inhibition (GI) (Streptococcus mutans [8]): Active
COc1cc2c(c(OC)c1CC=C(C)C)C[C@H](C1=CC(=O)C(O)=C(CC=C(C)C)C1=O)CO2	inactive	Active	inactive	–
CC(C)=CCc1cc(-c2coc3cc(O)cc(O)c3c2=O)c(O)cc1O	inactive	Active	inactive	–
COc1c(CC=C(C)C)c(O)cc2c1C[C@H](c1ccc(O)c(CC=C(C)C)c1O)CO2	–	Active	–	growth inhibition (GI) (Streptococcus mutans [9]): Active; growth inhibition (GI) (Porphyromonas gingivalis [10]): Active; growth inhibition (GI) (Fusobacterium nucleatum [11]): Active; growth inhibition (GI) (Streptococcus sobrinus [12]): Active
